Measurements collected from several papers.
Lines come from different studies, so protocols differ.
Target: Protein kinase C alpha type (PRKCA, Homo sapiens, UniProt P17252)

CCN(CC)CCNC(=O)c1c(C)[nH]c(/C=C2\C(=O)Nc3ccc(F)cc32)c1C — remaining activity (enzyme activity; inhibitor; 0.1 µM): 101%
CN1CC(Oc2cnc(C#N)cc2-c2ccn3nc(NC(=O)C4CC4)cc3c2)C1 — inhibition (enzyme activity; inhibitor; 1 µM): 2%
C=CC(=O)Nc1cc(Nc2nccc(Nc3cc(Cl)c(F)cc3C(C)(C)O)n2)c(OC)cc1N1CC[C@@H](N(C)C)C1 — inhibition (enzyme activity; inhibitor; 1 µM): 13%
Cc1ccc(C(=O)NCc2ccsc2)cc1C#Cc1cn(C(C)C)c2ncnc(N)c12 — activity vs control (enzyme activity; inhibitor; 1 µM): 92%
CC(C)c1ccc(NC(=O)c2cccs2)c(-c2nc3ccccc3[nH]c2=O)c1 — activity vs control (enzyme activity; inhibitor; 1 µM): 100%
CNC(=O)c1cc(Oc2ccc(NC(=O)Nc3ccc(Cl)c(C(F)(F)F)c3)cc2)ccn1 — remaining signal (cell-free assay; 0.5 µM): 96.8%
CC(C)(C)c1nc2c(s1)c1nc(N)ncc1c1ccc(NS(=O)(=O)c3c(F)cccc3F)c(F)c12 — remaining activity (enzyme activity; inhibitor; radiometric; 1 µM): 107%
Cc1ccc(Nc2nccc(N(C)c3ccc4c(C)n(C)nc4c3)n2)cc1S(N)(=O)=O — inhibition (enzyme activity; inhibitor; 10 µM): 10%
CC(C)(O)[C@H]1CC[C@H](Nc2ccc3ncc(-c4cccc(C(F)(F)F)c4)n3n2)CC1 — remaining activity (enzyme activity; inhibitor; 1 µM): 69.5%
Cc1cnc(NC2CCOCC2)nc1-n1cnc(C(=O)NC(CN)c2cc(F)cc(Cl)c2)c1 (stereo not shown) — remaining activity (enzyme activity; inhibitor; radiometric; 1 µM): 100%
O=C(Nc1cnn(-c2csc(C(=O)NC3COC3)c2)c1)Nc1c(F)cccc1Cl — remaining activity (enzyme activity; inhibitor; 5 µM): 90.7%
Cn1c(=O)n(-c2ccc(C(C)(C)C#N)cc2)c2c3cc(-c4cnc5ccccc5c4)ccc3ncc21 — remaining activity (enzyme activity; inhibitor; 10 µM): 87%
COc1cc2ncnc(Nc3ccc(Oc4ccccc4)c(C)c3C)c2cc1OC — inhibition (enzyme activity; inhibitor; 1 µM): 8%
CN(c1ncccc1CNc1nc(Nc2ccc3c(c2)CC(=O)N3)ncc1C(F)(F)F)S(C)(=O)=O — inhibition (enzyme activity; inhibitor; 1 µM): 28.4%
COc1cc(Nc2cnc(C#N)c(O[C@H](C)CN(C)C)n2)ncc1-c1cnn(C)c1 — remaining activity (enzyme activity; inhibitor; radiometric; 10 µM): 102%
CN(C)CCCn1cc(C2=C(c3c[nH]c4ccccc34)C(=O)NC2=O)c2ccccc21 — remaining signal (cell-free assay; 0.5 µM): 6.27%
Cc1cc(NC(=O)c2cccc3cc(-c4cccc5[nH]nc(N)c45)ccc23)ccc1F — activity vs control (enzyme activity; inhibitor; 0.1 µM): 95%
O=C(CSc1nc2nccnc2c(=O)n1CCc1ccccc1)Nc1nccs1 — inhibition (enzyme activity; inhibitor; 10 µM): 15%
CN(C)C[C@H]1CCn2c(c(C3=C(c4cn(C)c5ccccc45)C(=O)NC3=O)c3ccccc32)C1 — remaining signal (cell-free assay; 0.5 µM): 2.58%
Cc1[nH]c(/C=C2\C(=O)Nc3ccc(F)cc32)c(C)c1C(=O)N[C@H]1CCN(C(=O)N(C)C)C1 — remaining activity (enzyme activity; inhibitor; 1 µM): 106%
FC(F)(F)Oc1cccc(-c2cnc3ccc(-c4ccncc4)nn23)c1 — activity vs control (enzyme activity; inhibitor; radiometric; 1 µM): 96%
O=C(Nc1cnn(-c2csc(C(=O)NC3COC3)c2)c1)Nc1ccccc1Cl — remaining activity (enzyme activity; inhibitor; 5 µM): 101%
